# Measured values published in ChEMBL document CHEMBL4130551, “1,2,4-Thiadiazolidin-3,5-diones as novel hydrogen sulfide donors” (Eur J Med Chem, 2018).
# Active and inactive are the calls of the source. No cut-off for these calls is given here.
# Assays:
# [1] = Drug level in pH 7.4 PBS buffer treated with 2,4-Diphenyl-1,2,4-thiadiazoline-3,5-dione at 0.5 mmol after 5 to 60 mins in presence of cysteine by HPLC-MS analysis; type: physicochemical
# [2] = Drug metabolism in PBS buffer assessed as H2S release by measuring time required for 50% of maximum H2S release at steady state at 1 mM after 30 mins in presence of 4 mM L-cysteine by amperometric method; type: physicochemical; settings: 0.5 h, 1000 µM
# How it was run: (§1)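 Amperometric real-time H2S detection at room temperature in assay buffer (10x PBS diluted 1:10 in distilled water). Donor added from DMSO stock to a final 1 mM, 1% DMSO, with 4 mM L-cysteine added where the protocol required. Recorded for 30 min. Curves computer-fitted. TCM50 is the time to reach ½ Cmax. Mean ± SE of 5 experiments.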
# Thoracic aorta [3] = assay: Vasorelaxant activity in CD-1 mouse thoracic aorta rings assessed as inhibition of L-phenylephrine-induced contraction at 100 uM relative to control; type: functional; settings: CD-1, Thoracic aorta
# How it was run: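 Isolated aortic rings precontracted with phenylephrine (1 µM). Cumulative donor concentrations (10 nM–300 µM) or DMSO vehicle. Emax is the maximal relaxation obtained.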
# Thoracic aorta [4] = assay: Vasorelaxant activity in CD-1 mouse thoracic aorta rings assessed as inhibition of L-phenylephrine-induced contraction; type: functional, tissue-based; settings: CD-1, Thoracic aorta
# How it was run: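 Isolated aortic rings precontracted with phenylephrine (1 µM). Cumulative concentration–response curves of each donor (10 nM–300 µM) or DMSO vehicle. EC50 taken from the curves.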
# [5] = Drug level in pH 7.4 PBS buffer treated with 2,4-Diphenyl-1,2,4-thiadiazoline-3,5-dione at 0.5 mmol after 5 to 60 mins in presence of glutathione by ESI-MS analysis; type: physicochemical
# [6] = Drug metabolism in PBS buffer assessed as H2S release by measuring time required for 50% of maximum H2S release at steady state at 1 mM after 30 mins by amperometric method; type: physicochemical; settings: 0.5 h, 1000 µM; how it was run: as §1
# [7] = Drug metabolism in pH 7.4 PBS buffer assessed as phenyl(phenylcarbamoyl)carbamothioic S-acid formation at 0.5 mmol after 5 to 60 mins in presence of cysteine by HPLC-MS analysis; type: physicochemical
# [8] = Stability in pH 7.4 PBS buffer at 0.5 mmol after 5 mins in presence of cysteine by HPLC analysis; type: physicochemical; settings: PBS buffer with cysteine, read-out: Stability
# [9] = Drug metabolism in water at 0.5 mmol after 5 to 60 mins by ESI-MS analysis; type: physicochemical; settings: buffer
# [10] = Drug metabolism in pH 7.4 PBS buffer at 0.5 mmol after 5 to 60 mins in presence of S-methyl cysteine by ESI-MS analysis; type: physicochemical
# [11] = Stability in pH 7.4 PBS buffer at 0.5 mmol after 30 mins in presence of cysteine by HPLC analysis; type: physicochemical; settings: PBS buffer with cysteine, read-out: Stability
# Thoracic aorta [12] = assay: Vasorelaxant activity in CD-1 mouse endothelium denuded thoracic aorta rings assessed as inhibition of L-phenylephrine-induced contraction; type: functional, tissue-based
Structure (SMILES),Time [2],EC50 (Thoracic aorta [4]),Emax at 100 µM (Thoracic aorta [3]),other results
NC(CSSC(=O)N(C(=O)Nc1ccccc1)c1ccccc1)C(=O)O (centres undefined),–,–,–,Drug metabolism [1]: Metabolite_Detected
O=c1sn(-c2ccc(F)cc2)c(=O)n1-c1ccccc1,9.52 min,3900 nM,94.3%,–
COc1ccc(-n2sc(=O)n(-c3ccc(Cl)cc3)c2=O)cc1,15.36 min,2100 nM,98.6%,–
O=C(S)N(C(=O)Nc1ccccc1)c1ccccc1,–,–,–,Drug metabolism [1]: Metabolite_Detected
N[C@@H](CCC(=O)N[C@@H](CSSC(=O)N(C(=O)Nc1ccccc1)c1ccccc1)C(=O)NCC(=O)O)C(=O)O,–,–,–,Drug metabolism [5]: Metabolite_Detected
O=C(Nc1ccccc1)Nc1ccccc1 [DIPHENYLUREA],–,–,–,Drug metabolism [1]: Metabolite_Detected
NC(CSSCC(N)C(=O)O)C(=O)O (centres undefined),–,–,–,Drug metabolism [1]: Metabolite_Detected
O=c1sn(-c2ccccc2)c(=O)n1Cc1ccccc1,11.4 min,–,–,Time [6]: 9.56 min
COc1ccc(-n2sc(=O)n(-c3ccc(OC)cc3)c2=O)cc1,14.8 min,3000 nM,95%,–
O=c1sn(-c2ccccc2)c(=O)n1-c1ccccc1,12.01 min,1700 nM,99.7%,"Drug metabolism [7]: Metabolite_Detected; remaining at 5 min, 0.5 mmol [8]: 82%; Drug metabolism [9]: Metabolite_Notdetected; Drug metabolism [10]: Metabolite_Notdetected; remaining at 0.5 h, 0.5 mmol [11]: 15%; inhibition (Thoracic aorta [12]): Active"
Cc1ccc(-n2sc(=O)n(-c3ccccc3)c2=O)cc1,13.84 min,1300 nM,94.5%,–

# Continued, in another order:
Time [2],EC50 (Thoracic aorta [4]),Structure (SMILES),Emax at 100 µM (Thoracic aorta [3]),other results
13.25 min,1500 nM,COc1ccc(-n2sc(=O)n(-c3ccc(C)cc3)c2=O)cc1,99%,–
13.25 min,1600 nM,COc1ccc(-n2sc(=O)n(-c3ccccc3)c2=O)cc1,100%,–
15.75 min,–,COc1ccc(-n2sc(=O)n(Cc3ccccc3)c2=O)cc1,–,Time [6]: 13.46 min
13.93 min,1900 nM,COc1ccc(-n2sc(=O)n(C3CCCCC3)c2=O)cc1,97.7%,–
